High-throughput results from PubChem.
The full list was thinned out, with hits kept by preference.
KDM4C inh = inhibitors of GASC-1 (KDM4C) histone demethylase, primary screen, biochemical, single concentration HTS | Lysine-specific demethylase 4C (Homo sapiens), Q9H3R0 | GST-KDM4C 2-372, H3K9me3 peptide, LANCE TR-FRET | inhibition, % at 12.5 µM | 96,000 tested, 0.15% active | AID 720574, 2013;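 active = mean replicate inhibition above about 25%, with at least 55% of replicates also reaching it, limit read from the data, passing the limit was not always enough; inconclusive = only one of those two conditions met; inactive = neither condition met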
Target sequence (Q9H3R0 2-372 limits assumed): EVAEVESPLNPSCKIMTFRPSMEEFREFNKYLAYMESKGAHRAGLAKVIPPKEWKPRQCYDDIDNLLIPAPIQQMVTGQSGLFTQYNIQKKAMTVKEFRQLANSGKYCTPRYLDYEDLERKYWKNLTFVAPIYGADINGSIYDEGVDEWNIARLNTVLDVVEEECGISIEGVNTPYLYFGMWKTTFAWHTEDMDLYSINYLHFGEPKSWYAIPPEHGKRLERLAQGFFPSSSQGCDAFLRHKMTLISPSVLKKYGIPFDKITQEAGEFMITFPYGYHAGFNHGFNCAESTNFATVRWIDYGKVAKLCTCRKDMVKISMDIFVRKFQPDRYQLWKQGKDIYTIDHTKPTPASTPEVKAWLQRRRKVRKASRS
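material = GST-tagged GASC-1 (JMJD2C) catalytic fragment, aa 2-372 | amount = enzyme final amount 10 nM | medium = HEPES buffer, pH 7.5, plus ascorbate | also added = H3K9me3 peptide substrate, Fe(II), 2-oxoglutarate | dosing = single dose | times = 30 min demethylation and 1 h detection at room temperature | detection = LANCE TR-FRET | read-out basis = Fall in 671/618 emission ratio as inhibition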
T cruzi growth-1 = T. cruzi intracellular proliferation inhibitors, primary screen, cell-based, beta-gal Tulahuen parasites, NIH3T3 host, luminescence; T. cruzi beta-gal in NIH3T3, GalScreen luminescence, 90 h; inhibition, % at 8.34 µM; 77,000 tested, 5.9% active; AID 624255, 2012;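 active = mean inhibition above about 93%, with at least 55% of replicates each passing it, limit read from the data, passing the limit was not always enough; inconclusive = only one of those two conditions holds; inactive = neither condition holds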
IDH1 R132H inh = inhibitors of IDH1 R132H reductase, primary screen, biochemical, plate reader, single point; Isocitrate dehydrogenase [NADP] cytoplasmic (Homo sapiens), O75874; diaphorase/resazurin fluorescence, 60 min; inhibition, % at 10 µM; 70,000 tested, 0.18% active; AID 624101, 2012; in the data active = inhibition above about 34%; inconclusive = no clear call, values can overlap the other calls; inactive = below about 11%
T cruzi growth-2 = T. cruzi intracellular proliferation inhibitors, confirmation, cell-based, NIH3T3 host, beta-gal parasite, luminescence, cherry-pick | T. cruzi beta-gal in NIH3T3, GalScreen luminescence, 90 h | 5,600 tested, 72% active | inhibition, % at 8.35 µM | shares compounds with T cruzi growth-1 | AID 651739, 2012;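 active = mean replicate inhibition above about 95% and at least 55% of replicates individually reaching it, limit read from the data; inconclusive = only one of the two criteria is met; inactive = neither criterion is met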
T cruzi growth-3 = inhibitors of intracellular T. cruzi replication, confirmation, NIH3T3 host cells, beta-gal parasites, cherry-pick, set 2. shares compounds with T cruzi growth-1. T. cruzi beta-gal in NIH3T3, GalScreen luminescence, 90 h. inhibition, % at 2.09 µM. 5,600 tested, 21% active;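 active = mean inhibition above about 95%, with at least 55% of replicates also reaching it, limit read from the data; inconclusive = meets just one of the two conditions; inactive = meets neither condition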
3T3 cytotox = cytotoxicity in mouse NIH/3T3 fibroblasts, confirmation, cytotoxicity control for T. cruzi proliferation inhibitor project, cell-based, cherry-pick, single point. shares compounds with T cruzi growth-1. NIH/3T3 viability, CellTiter-Glo ATP luminescence, 90 h. cytotoxicity (signal decrease), % at 8.35 µM. 5,600 tested, 14% active. AID 651742, 2012;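 active = mean signal decrease across replicates above about 35% based on untreated-well scatter, with enough replicates individually passing, limit read from the data; inconclusive = no rule stated though some were filed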
3T3 cytotox 2 = NIH/3T3 fibroblast cytotoxicity, confirmation, cytotoxicity control, cell-based, cherry-pick, single point, set 2. 5,600 tested, 56% active. NIH/3T3 viability, CellTiter-Glo ATP luminescence, 90 h. shares compounds with T cruzi growth-1. inhibition, % at 24.9 µM;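 active = mean loss of cell viability signal at or above a set limit, and enough replicates individually reaching it; inconclusive = meets only the mean limit or only the replicate share; inactive = meets neither condition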
Numbers stand for hits; 0 = inactive; ? = inconclusive; - = no result shown.

SMILES	KDM4C inh	T cruzi growth-1	IDH1 R132H inh	T cruzi growth-2	T cruzi growth-3	3T3 cytotox	3T3 cytotox 2
COc1ccc(NC(=O)N(C)C[C@H]2OCCCC[C@H](C)Oc3ccc(NC(=O)Nc4ccc(C(F)(F)F)cc4)cc3C(=O)N([C@@H](C)CO)C[C@H]2C)cc1	0	0	0	-	-	-	-
COCC(=O)N1CCCCN2[C@H](CO)[C@H](c3ccc(-c4ccc(C)cc4)cc3)[C@H]2C1	0	102	-	0	0	0	29
C[C@@H]1CN([C@@H](C)CO)C(=O)c2cc(N(C)C)ccc2O[C@@H](C)CCCCO[C@H]1CN(C)Cc1ccccc1	0	99	0	100	0	0	0
CCCN1[C@@H]2c3ccc(-c4cccc(F)c4)c(=O)n3C[C@H]1[C@H](CO)[C@H]2C(=O)N(C)C	0	-	-	-	-	-	-
C[C@@H]1CCCCO[C@@H](CN(C)Cc2ccc(C(F)(F)F)cc2)[C@@H](C)CN([C@@H](C)CO)C(=O)c2cc(N(C)C)ccc2O1	0	97	-	104	0	0	28
C[C@@H]1CN([C@@H](C)CO)S(=O)(=O)c2ccc(C#Cc3ccccc3F)cc2O[C@H]1CN(C)C(=O)Cc1ccccc1	0	120	0	102	110	56	92
Cc1ccc(NC(=O)CSC2CC(=O)N(c3ccccc3)C2=O)cc1C (stereo unspecified)	-	-	0	-	-	-	-
Cn1cnc(S(=O)(=O)N2CCCCN3[C@H](CO)[C@@H](c4ccc(-c5cccc(F)c5)cc4)[C@@H]3C2)c1	0	103	-	104	0	0	64
COc1ccc(NC(=O)Nc2cccc3c2O[C@@H](CN(C)Cc2ccc(C(=O)O)cc2)[C@@H](C)CN([C@H](C)CO)C3=O)cc1	0	102	0	0	0	0	0
COc1ccc(C#Cc2ccc([C@@H]3[C@H](CO)N4CCCCN(C(=O)Nc5cccc(F)c5)C[C@@H]34)cc2)cc1	0	0	-	-	-	-	-
C[C@@H]1CN([C@H](C)CO)C(=O)c2cc(N(C)C)ccc2O[C@@H](C)CCCCO[C@@H]1CN(C)Cc1ccc(C(=O)O)cc1	0	0	0	-	-	-	-
C[C@@H]1CN([C@@H](C)CO)C(=O)c2cccc(NC(=O)Nc3cccc4ccccc34)c2O[C@H]1CN(C)C(=O)Nc1ccccc1	0	0	0	-	-	-	-
COc1ccc2c3c([nH]c2c1)[C@@H](CO)N(C(=O)Nc1ccc(F)cc1)CC31CN(C(=O)c2ccccc2F)C1	0	-	-	-	-	-	-
Cc1ccc(S(=O)(=O)Nc2ccc3c(c2)C(=O)N([C@H](C)CO)C[C@@H](C)[C@@H](CN(C)Cc2ccncc2)OCCCC[C@H](C)O3)cc1	0	0	-	-	-	-	-
Cc1ccc(-c2ccc3c(c2)O[C@H](CN(C)S(C)(=O)=O)[C@@H](C)CN([C@@H](C)CO)S3(=O)=O)cc1	0	0	0	-	-	-	-
CC(C)C#Cc1ccc([C@H]2[C@@H](CO)N3CCCCN(S(=O)(=O)Cc4ccccc4)C[C@H]23)cc1	0	103	-	105	0	58	105
CCC(=O)N(C)C[C@@H]1Oc2cc(C#CCC(C)C)ccc2S(=O)(=O)N([C@H](C)CO)C[C@H]1C	0	0	0	-	-	-	-
C[C@H](CO)N1C[C@H](C)[C@@H](CN(C)S(=O)(=O)c2ccccc2)Oc2c(NC(=O)Nc3cccc4ccccc34)cccc2C1=O	0	0	-	-	-	-	-
CCC(=O)N1CC2(C1)[C@@H](c1ccc(-c3ccc(C)cc3)cc1)[C@@H](CO)N2S(C)(=O)=O	0	-	-	-	-	-	-
CN(C)CC(=O)N1[C@H](CO)[C@@H](c2ccccc2)C12CN(Cc1cc(F)ccc1F)C2	0	-	-	-	-	-	-
COc1ccc(OC)c(NC(=O)COc2cc(C)c(Br)cc2C)c1	-	-	0	-	-	-	-
C[C@@H]1CN([C@@H](C)CO)C(=O)c2cc(NS(=O)(=O)c3ccc(Cl)cc3)ccc2O[C@@H]1CN(C)Cc1ccc(-c2ccccc2)cc1	0	?	0	?	0	82	103
COc1ccc(C#Cc2ccc([C@H]3[C@H]4CN(Cc5ccccc5F)CCCCN4[C@H]3CO)cc2)cc1	0	0	-	-	-	-	-
